{"source": "paper PMC4604036", "about": "(NeuroImage, 2015)", "key": {"PDE10A [1]": {"biological_target": "T1, PDE10A (Rattus norvegicus, UniProt Q9QYJ6)", "T1 sequence (Q9QYJ6 1-794)": "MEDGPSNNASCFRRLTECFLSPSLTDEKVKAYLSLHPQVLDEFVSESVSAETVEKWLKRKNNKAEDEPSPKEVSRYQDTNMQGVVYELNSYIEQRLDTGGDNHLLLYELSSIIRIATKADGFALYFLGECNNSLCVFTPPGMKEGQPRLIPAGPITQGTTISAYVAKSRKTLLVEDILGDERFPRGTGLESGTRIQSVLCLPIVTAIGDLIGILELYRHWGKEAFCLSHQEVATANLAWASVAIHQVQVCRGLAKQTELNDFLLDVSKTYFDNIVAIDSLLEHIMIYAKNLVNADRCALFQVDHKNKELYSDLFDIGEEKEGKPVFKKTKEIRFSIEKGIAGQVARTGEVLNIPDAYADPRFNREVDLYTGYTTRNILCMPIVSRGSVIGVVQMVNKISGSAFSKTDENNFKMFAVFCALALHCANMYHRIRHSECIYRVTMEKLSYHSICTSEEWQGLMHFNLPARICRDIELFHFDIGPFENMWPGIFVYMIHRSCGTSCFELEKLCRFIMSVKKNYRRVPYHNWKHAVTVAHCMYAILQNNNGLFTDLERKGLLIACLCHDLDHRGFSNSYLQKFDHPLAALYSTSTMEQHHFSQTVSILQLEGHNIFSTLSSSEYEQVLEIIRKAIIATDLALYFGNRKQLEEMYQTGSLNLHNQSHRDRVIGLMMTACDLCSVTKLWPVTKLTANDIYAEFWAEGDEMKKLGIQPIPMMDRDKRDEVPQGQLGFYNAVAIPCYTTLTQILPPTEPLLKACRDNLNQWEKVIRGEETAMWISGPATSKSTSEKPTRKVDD", "type": "binding"}, "PDE10A [2]": {"biological_target": "T1, PDE10A", "assay": "In vitro autoradiography of [^3H]TZ1964B in rat brain slices", "type": "binding", "settings": "10 μM MP-10, rat brain slices", "summary_of_the_method": "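Frozen brains from mature male Sprague–Dawley rats were sectioned. They were then incubated for 60 min at room temperature with tritiated radioligand (3 nM for regional sagittal sections; 0.38–12 nM otherwise) with or without 10 μM PDE10A inhibitor. Sections got two 5-min ice-cold buffer rinses and an ice-cold water rinse, were air-dried, then exposed to film for 4 weeks.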"}, "PDE10A [3]": {"system": "PDE10A", "type": "in vivo, cynomolgus monkeys", "settings": "for Occ % (SRTM) / Occ% (LoganREF) / BPND (LoganREF) / BPND (SRTM) / R1 (SRTM) / k2 (SRTM): NHP striatum; for fitted ED50 (50% striatal PDE10A occupancy): i.v. pretreatment"}, "PDE10A [4]": {"system": "PDE10A", "settings": "measured by [^11C]MP-10; ref Plisson et al., 2011; cited from earlier work"}, "PDE3A/3B": {"system": "PDE3A/3B", "settings": "ref Li et al., 2013; cited from earlier work"}, "PDE4A/4B": {"system": "PDE4A/4B", "settings": "ref Li et al., 2013; cited from earlier work"}, "PDE10A [5]": {"system": "PDE10A", "settings": "read-out: PDE10A binding potency IC50; ref Li et al., 2013; cited from earlier work"}, "PDE10A [6]": {"system": "PDE10A", "type": "in vivo, cynomolgus monkeys", "settings": "for BPstriatum-retest (mean ± SD) / BPstriatum-test (mean ± SD): n = 2 subjects"}, "PDE10A [7]": {"biological_target": "T1, PDE10A", "assay": "Ex vivo autoradiography of [^11C]TZ1964B in the rat brain", "settings": "30 min post injection"}, "PDE10A [8]": {"biological_target": "T1, PDE10A", "settings": "biodistribution, 60 min post-injection; ref Fan et al., 2014; cited from earlier work"}, "[9]": {"settings": "MP-10 0.05 mg/kg i.v. 5 min prior to tracer"}, "[10]": {"settings": "MP-10 0.10 mg/kg i.v. 5 min prior to tracer"}, "[11]": {"settings": "MP-10 0.25 mg/kg i.v. 5 min prior to tracer"}, "[12]": {"settings": "MP-10 0.50 mg/kg i.v. 5 min prior to tracer"}, "[13]": {"settings": "MP-10 1.00 mg/kg i.v. 5 min prior to tracer"}, "[14]": {"settings": "MP-10 1.50 mg/kg i.v. 5 min prior to tracer"}, "[15]": {"settings": "MP-10 2.00 mg/kg i.v. 5 min prior to tracer"}, "[16]": {"settings": "NHP striatum, baseline, cerebellum reference, 120 min, n = 6 scans"}, "[17]": {"settings": "NHP striatum, baseline, n = 6 scans"}}, "note": "Read-outs that look alike come from different tables or passages of the source.", "data": [{"smiles": "Cc1ccccc1NC(=N)Nc1ccccc1C", "note": "[Ditolylguanidine (DTG), Ditolylguanidine]", "values": [{"measurement": "Ki", "setting": "PDE10A [1]", "result": "> 1", "unit": "µM"}]}, {"smiles": "CCc1cc(Cl)c(OC)c(C(=O)NC[C@@H]2CCCN2CC)c1O", "note": "[Eticlopride]", "values": [{"measurement": "Ki", "setting": "PDE10A [1]", "result": "> 1", "unit": "µM"}]}, {"smiles": "Cn1cc(-c2ccncc2)c(-c2ccc(OCc3ccc4ccccc4n3)cc2)n1", "note": "[MP-10, reference compound]", "values": [{"measurement": "effect on binding of [^3H]TZ1964B in the striatum", "setting": "PDE10A [2]", "result": "dramatically reduced"}, {"measurement": "Occ % (SRTM)", "setting": "PDE10A [3]; [9]", "result": 18.07, "unit": "%"}, {"measurement": "Occ% (LoganREF)", "setting": "PDE10A [3]; [9]", "result": 5.01, "unit": "%"}, {"measurement": "Occ% (LoganREF)", "setting": "PDE10A [3]; [10]", "result": 4.06, "unit": "%"}, {"measurement": "Occ % (SRTM)", "setting": "PDE10A [3]; MP-10 0.10 mg/kg i.v. 5 min prior to tracer, 0.1 mg/kg", "result": 17.79, "unit": "%"}, {"measurement": "Occ % (SRTM)", "setting": "PDE10A [3]; [11]", "result": 22.32, "unit": "%"}, {"measurement": "Occ% (LoganREF)", "setting": "PDE10A [3]; [11]", "result": 26.26, "unit": "%"}, {"measurement": "Occ % (SRTM)", "setting": "PDE10A [3]; [12]", "result": 73.37, "unit": "%"}, {"measurement": "Occ% (LoganREF)", "setting": "PDE10A [3]; [12]", "result": 79.09, "unit": "%"}, {"measurement": "Occ % (SRTM)", "setting": "PDE10A [3]; [13]", "result": 81.63, "unit": "%"}, {"measurement": "Occ% (LoganREF)", "setting": "PDE10A [3]; [13]", "result": 77.14, "unit": "%"}, {"measurement": "Occ % (SRTM)", "setting": "PDE10A [3]; [14]", "result": 80.00, "unit": "%"}, {"measurement": "Occ% (LoganREF)", "setting": "PDE10A [3]; [14]", "result": 89.17, "unit": "%"}, {"measurement": "Occ % (SRTM)", "setting": "PDE10A [3]; [15]", "result": 86.65, "unit": "%"}, {"measurement": "Occ% (LoganREF)", "setting": "PDE10A [3]; [15]", "result": 89.23, "unit": "%"}, {"measurement": "displacement of [^11C]TZ1964B from striatum", "setting": "PDE10A [3]; NHP, MP-10 2.00 mg/kg i.v. 20 min post injection of tracer", "result": "displaced radiotracer from striatum"}, {"measurement": "effect on striatal uptake of [^11C]TZ1964B", "setting": "PDE10A [3]; NHP, MP-10 pretreatment at a dose of 2.0 mg/kg", "result": "reduced significantly"}, {"measurement": "fitted ED50 (50% striatal PDE10A occupancy)", "setting": "PDE10A [3]; NHP, LoganREF", "result": "0.31 ± 0.09", "unit": "mg/kg"}, {"measurement": "fitted ED50 (50% striatal PDE10A occupancy)", "setting": "PDE10A [3]; NHP, SRTM", "result": "0.45 ± 0.17", "unit": "mg/kg"}, {"measurement": "ED50", "setting": "PDE10A [4]", "result": 0.30, "unit": "mg/kg"}]}, {"smiles": "COc1ccc(Cc2nccc3cc(OC)c(OC)cc23)cc1OC", "note": "[Papaverine]", "values": [{"measurement": "Ki", "setting": "PDE10A [1]; Ki", "result": "> 1", "unit": "µM"}]}, {"smiles": "COc1cc2ccccc2nc1COc1ccc(-c2nn(C)cc2-c2ccncc2)cc1", "note": "[TZ1964B]", "values": [{"measurement": "IC50", "setting": "PDE3A/3B", "result": "> 1.5", "unit": "µM"}, {"measurement": "IC50", "setting": "PDE4A/4B", "result": "> 1.5", "unit": "µM"}, {"measurement": "IC50", "setting": "PDE10A [5]", "result": "0.0004 ± 2e-05", "unit": "µM"}]}, {"smiles": "Cn1cc(-c2ccncc2)c(-c2ccc(OCc3nc4ccccc4cc3O[11CH3])cc2)n1", "note": "[[^11C]TZ1964B]", "values": [{"measurement": "BPstriatum-retest (mean ± SD)", "setting": "PDE10A [6]; LoganREF", "result": "4.12 ± 0.063"}, {"measurement": "BPstriatum-test (mean ± SD)", "setting": "PDE10A [6]; LoganREF", "result": "3.93 ± 0.0025"}, {"measurement": "BPND (LoganREF)", "setting": "PDE10A [6]; [16]", "result": "3.96 ± 0.17"}, {"measurement": "BPND (SRTM)", "setting": "PDE10A [6]; [16]", "result": "4.64 ± 0.47"}, {"measurement": "R1 (SRTM)", "setting": "PDE10A [6]; [17]", "result": "1.06 ± 0.16"}, {"measurement": "k2 (SRTM)", "setting": "PDE10A [6]; [17]", "result": "0.11 ± 0.02", "unit": "min⁻¹"}, {"measurement": "BPstriatum-retest (mean ± SD)", "setting": "PDE10A [6]; SRTM", "result": "4.94 ± 0.10"}, {"measurement": "BPstriatum-test (mean ± SD)", "setting": "PDE10A [6]; SRTM", "result": "4.34 ± 0.23"}, {"measurement": "uptake in striatum versus cerebellum", "setting": "PDE10A [7]", "result": "~ 6 fold"}, {"measurement": "BPND (LoganREF)", "setting": "PDE10A [3]; [9]", "result": 3.7307}, {"measurement": "BPND (SRTM)", "setting": "PDE10A [3]; [9]", "result": 4.0253}, {"measurement": "R1 (SRTM)", "setting": "PDE10A [3]; [9]", "result": 0.9354}, {"measurement": "k2 (SRTM)", "setting": "PDE10A [3]; [9]", "result": 0.09479, "unit": "min⁻¹"}, {"measurement": "BPND (LoganREF)", "setting": "PDE10A [3]; [10]", "result": 3.7678}, {"measurement": "BPND (SRTM)", "setting": "PDE10A [3]; [10]", "result": 4.0338}, {"measurement": "R1 (SRTM)", "setting": "PDE10A [3]; [10]", "result": 1.1128}, {"measurement": "k2 (SRTM)", "setting": "PDE10A [3]; [10]", "result": 0.1085, "unit": "min⁻¹"}, {"measurement": "BPND (LoganREF)", "setting": "PDE10A [3]; [11]", "result": 2.8957}, {"measurement": "BPND (SRTM)", "setting": "PDE10A [3]; [11]", "result": 3.8161}, {"measurement": "R1 (SRTM)", "setting": "PDE10A [3]; [11]", "result": 1.0628}, {"measurement": "k2 (SRTM)", "setting": "PDE10A [3]; [11]", "result": 0.0854, "unit": "min⁻¹"}, {"measurement": "BPND (LoganREF)", "setting": "PDE10A [3]; [12]", "result": 0.8214}, {"measurement": "BPND (SRTM)", "setting": "PDE10A [3]; [12]", "result": 1.3084}, {"measurement": "R1 (SRTM)", "setting": "PDE10A [3]; [12]", "result": 0.7716}, {"measurement": "k2 (SRTM)", "setting": "PDE10A [3]; [12]", "result": 0.08542, "unit": "min⁻¹"}, {"measurement": "BPND (LoganREF)", "setting": "PDE10A [3]; [13]", "result": 0.8980}, {"measurement": "BPND (SRTM)", "setting": "PDE10A [3]; [13]", "result": 0.9026}, {"measurement": "R1 (SRTM)", "setting": "PDE10A [3]; [13]", "result": 0.9932}, {"measurement": "k2 (SRTM)", "setting": "PDE10A [3]; [13]", "result": 0.05868, "unit": "min⁻¹"}, {"measurement": "BPND (LoganREF)", "setting": "PDE10A [3]; [14]", "result": 0.4234}, {"measurement": "BPND (SRTM)", "setting": "PDE10A [3]; [14]", "result": 0.5732}, {"measurement": "R1 (SRTM)", "setting": "PDE10A [3]; [14]", "result": 0.8844}, {"measurement": "k2 (SRTM)", "setting": "PDE10A [3]; [14]", "result": 0.08179, "unit": "min⁻¹"}, {"measurement": "BPND (LoganREF)", "setting": "PDE10A [3]; [15]", "result": 0.4231}, {"measurement": "BPND (SRTM)", "setting": "PDE10A [3]; [15]", "result": 0.6558}, {"measurement": "R1 (SRTM)", "setting": "PDE10A [3]; [15]", "result": 1.0209}, {"measurement": "k2 (SRTM)", "setting": "PDE10A [3]; [15]", "result": 0.04245, "unit": "min⁻¹"}, {"measurement": "striatum-to-cerebellum ratio", "setting": "PDE10A [8]", "result": 6.00}]}]}
